Converted amounts (≈) assume the structure as drawn.
How the values were obtained:
Candida albicans = experiment: Antifungal activity against Candida albicans ATCC 14503 after 48 hrs by microbroth dilution method; type: functional; conditions: ATCC 14503, 48 h
Procedure, shortened: (§1)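 Microbroth dilution per CLSI protocol in antibiotic medium 3; growth read as optical density at 590 nm in microplate wells; MIC90 reported. C. albicans ATCC 14503; C. krusei patient isolate from UC Davis clinical microbiology; C. gattii and C. grubii strains gifted from UC Davis.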

[1] = tested on: Cryptococcus gattii species complex; experiment: Antifungal activity against Cryptococcus gattii after 48 hrs by microbroth dilution method; type: functional, Cryptococcus bacillisporus; procedure, shortened: as §1
[2] = Drug degradation in presence of 3-tert-butyl-4-hydroxy-5-methylphenyl sulfide at -20 degC after 12 hrs by 1H-NMR spectroscopic method; type: physicochemical
[3] = Drug degradation in presence of 3-tert-butyl-4-hydroxy-5-methylphenyl sulfide at -20 degC after 48 hrs by 1H-NMR spectroscopic method; type: physicochemical
[4] = Stability assessed as drug degradation under ambient conditions by 1H-NMR spectroscopic method; type: physicochemical
Cryptococcus neoformans = experiment: Antifungal activity against Cryptococcus grubii after 48 hrs by microbroth dilution method; type: functional; procedure, shortened: as §1
Pichia kudriavzevii = experiment: Antifungal activity against fluconazole-resistant Candida krusei after 48 hrs by microbroth dilution method; type: functional; procedure, shortened: as §1

Row | SMILES | MIC90 (Candida albicans) | MIC90 [1] | Stability [2] | Stability [3] | Stability [4] | MIC90 (Cryptococcus neoformans) | MIC90 (Pichia kudriavzevii)
1 | CC(=C\Cc1ccccc1)/C=C(\C)C[C@@H](C)C[C@@]1(C)C[C@@](C)(CC(=O)O)OO1 | > 100 µM | > 100 µM | Stable | Unstable | Unstable |  | 
2 | CCCCC[C@]1(CC)C[C@H](CC)[C@@H]([C@H](O)C(=O)O)O1 | > 100 µM | > 100 µM |  |  |  |  | 
3 | CC(=C\Cc1ccccc1)/C=C(\C)C[C@@H](C)C[C@@]1(C)C[C@@](C)(/C=C/C(=O)O)OO1 | > 100 µM | > 100 µM | Stable | Unstable | Unstable |  | 
4 | C[C@H](CCCCCCCCCc1ccccc1)C[C@]1(C)C[C@H](C)[C@H](CC(=O)O)OO1 | 13 µM (≈ 5.44 µg/mL) | 2.4 µM (≈ 1 µg/mL) |  |  |  | 3.4 µM (≈ 1.42 µg/mL) | 2.7 µM (≈ 1.13 µg/mL)
5 | CCCCCC[C@]1(CC)C[C@H](CC)[C@H](CC(=O)O)OO1 | 22 µM (≈ 6.3 µg/mL) | 9.6 µM (≈ 2.75 µg/mL) |  |  |  | 6 µM (≈ 1.72 µg/mL) | 4.3 µM (≈ 1.23 µg/mL)
6 | CCCCC[C@]1(CC)C[C@H](CC)[C@H](CC(=O)O)OO1 | 27 µM (≈ 7.35 µg/mL) | 36 µM (≈ 9.81 µg/mL) |  |  |  | 26 µM (≈ 7.08 µg/mL) | 10 µM (≈ 2.72 µg/mL)
7 | CCCCC[C@]1(CC)C[C@H](CC)[C@H](CC(=O)OC)OO1 | > 100 µM | > 100 µM |  |  |  |  | 
8 | CCCCCC[C@]1(CC)C[C@H](CC)[C@H](CC(=O)OC)OO1 | > 100 µM | > 100 µM |  |  |  |  | 
9 | C/C(=C\C=C\Cc1ccccc1)C[C@@H](C)C[C@@]1(C)C[C@@](C)(/C=C/C(=O)O)OO1 | > 100 µM | > 100 µM | Stable | Unstable | Unstable |  | 

— ChEMBL document CHEMBL3808330, “Peroxide Natural Products from Plakortis zyggompha and the Sponge Association Plakortis halichondrioides-Xestospongia deweerdtae: Antifungal Activity against Cryptococcus gattii” (J Nat Prod, 2016)
